# Experimental data taken from ChEMBL document CHEMBL1629517, “Molecular properties prediction, synthesis and antimicrobial activity of some newer oxadiazole derivatives” (2010).
# What was measured:
# Staphylococcus aureus [1] = assay: Antibacterial activity against Staphylococcus aureus ATCC 25923 at 100 ug/ml after 24 hrs by disc-diffusion method; assay type: functional; conditions: ATCC 25923, 24 h, read-out: IZ
# Staphylococcus aureus [2] = assay: Antibacterial activity against Staphylococcus aureus ATCC 25923 at 200 ug/ml after 24 hrs by disc-diffusion method; assay type: functional; conditions: ATCC 25923, 24 h, read-out: IZ
# Bacillus subtilis [3] = assay: Antibacterial activity against Bacillus subtilis ATCC 6633 at 100 ug/ml after 24 hrs by disc-diffusion method; assay type: functional; conditions: ATCC 6633, 24 h, read-out: IZ
# Bacillus subtilis [4] = assay: Antibacterial activity against Bacillus subtilis ATCC 6633 at 200 ug/ml after 24 hrs by disc-diffusion method; assay type: functional; conditions: ATCC 6633, 24 h, read-out: IZ
# Escherichia coli [5] = assay: Antibacterial activity against Escherichia coli ATCC 25922 at 100 ug/ml after 24 hrs by disc-diffusion method; assay type: functional; conditions: ATCC 25922, 24 h, read-out: IZ
# Escherichia coli [6] = assay: Antibacterial activity against Escherichia coli ATCC 25922 at 200 ug/ml after 24 hrs by disc-diffusion method; assay type: functional; conditions: ATCC 25922, 24 h, read-out: IZ
# Pseudomonas aeruginosa [7] = assay: Antibacterial activity against Pseudomonas aeruginosa ATCC 27853 at 100 ug/ml after 24 hrs by disc-diffusion method; assay type: functional; conditions: ATCC 27853, 24 h, read-out: IZ
# Pseudomonas aeruginosa [8] = assay: Antibacterial activity against Pseudomonas aeruginosa ATCC 27853 at 200 ug/ml after 24 hrs by disc-diffusion method; assay type: functional; conditions: ATCC 27853, 24 h, read-out: IZ
# Staphylococcus aureus [9] = assay: Antibacterial activity against Staphylococcus aureus ATCC 25923 after 24 hrs by broth dilution technique; assay type: functional; conditions: ATCC 25923, 24 h
# Outline: (§1)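 MIC by broth dilution: nutrient broth containing logarithmic two-fold serial dilutions of compound was inoculated with about 5 × 10⁵ c.f.u. of actively dividing bacteria.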
# Bacillus subtilis [10] = assay: Antibacterial activity against Bacillus subtilis ATCC 6633 after 24 hrs by broth dilution technique; assay type: functional; conditions: ATCC 6633, 24 h; outline: as §1
# Escherichia coli [11] = assay: Antibacterial activity against Escherichia coli ATCC 25922 after 24 hrs by broth dilution technique; assay type: functional; conditions: ATCC 25922, 24 h; outline: as §1
# Pseudomonas aeruginosa [12] = assay: Antibacterial activity against Pseudomonas aeruginosa ATCC 27853 after 24 hrs by broth dilution technique; assay type: functional; conditions: ATCC 27853, 24 h; outline: as §1
# Staphylococcus aureus [13] = assay: Antibacterial activity against Staphylococcus aureus ATCC 25923 after 18 to 24 hrs; assay type: functional
# Bacillus subtilis [14] = assay: Antibacterial activity against Bacillus subtilis ATCC 6633 after 18 to 24 hrs; assay type: functional
# Escherichia coli [15] = assay: Antibacterial activity against Escherichia coli ATCC 25922 after 18 to 24 hrs; assay type: functional
# Pseudomonas aeruginosa [16] = assay: Antibacterial activity against Pseudomonas aeruginosa ATCC 27853 after 18 to 24 hrs; assay type: functional
# Aspergillus niger [17] = assay: Antifungal activity against Aspergillus niger at 200 ug/ml after 48 hrs by agar diffusion method; assay type: functional; conditions: read-out: IZ
# Outline: (§2)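 Agar well diffusion on Sabouraud agar (peptone 1 g, D-glucose 4 g, agar 2 g per 100 ml water, pH 5.7). Plates were lawned with a saline suspension of spores, excess was decanted, and plates were dried 1 h at 37 °C. Compounds in DMSO went into punched wells, and inhibition zones were measured against controls, with voriconazole as standard.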
# Candida albicans [18] = assay: Antifungal activity against Candida albicans at 100 ug/ml after 48 hrs by agar diffusion method; assay type: functional; conditions: read-out: IZ; outline: as §2
# Candida albicans [19] = assay: Antifungal activity against Candida albicans at 200 ug/ml after 48 hrs by agar diffusion method; assay type: functional; conditions: read-out: IZ; outline: as §2
# Aspergillus niger [20] = assay: Antifungal activity against Aspergillus niger after 48 hrs; assay type: functional
# Candida albicans [21] = assay: Antifungal activity against Candida albicans after 48 hrs; assay type: functional
# Aspergillus niger [22] = assay: Antifungal activity against Aspergillus niger at 100 ug/ml after 3 to 4 days by agar diffusion method; conditions: read-out: IZ
Compound,zone of inhibition at 100 µg/mL (Staphylococcus aureus [1]) [mm],zone of inhibition at 200 µg/mL (Staphylococcus aureus [2]) [mm],zone of inhibition at 100 µg/mL (Bacillus subtilis [3]) [mm],zone of inhibition at 200 µg/mL (Bacillus subtilis [4]) [mm],zone of inhibition at 100 µg/mL (Escherichia coli [5]) [mm],zone of inhibition at 200 µg/mL (Escherichia coli [6]) [mm],zone of inhibition at 100 µg/mL (Pseudomonas aeruginosa [7]) [mm],zone of inhibition at 200 µg/mL (Pseudomonas aeruginosa [8]) [mm],MIC (Staphylococcus aureus [9]) [µg/mL],MIC (Bacillus subtilis [10]) [µg/mL],MIC (Escherichia coli [11]) [µg/mL],MIC (Pseudomonas aeruginosa [12]) [µg/mL],MBC (Staphylococcus aureus [13]) [µg/mL],MBC (Bacillus subtilis [14]) [µg/mL],MBC (Escherichia coli [15]) [µg/mL],MBC (Pseudomonas aeruginosa [16]) [µg/mL],zone of inhibition at 200 µg/mL (Aspergillus niger [17]) [mm],zone of inhibition at 100 µg/mL (Candida albicans [18]) [mm],zone of inhibition at 200 µg/mL (Candida albicans [19]) [mm],MFC (Aspergillus niger [20]) [µg/mL],other results
COc1ccc(C(=O)/C=C/c2ccc(OCc3nnc(COc4ccccc4)o3)c(OC)c2)cc1,17,19,13,16,21,22,26,28,12.5,12.5,25,25,25,12.5,12.5,12.5,19,11,14,12.5,MIC (Aspergillus niger [20]): 6 µg/mL; MFC (Candida albicans [21]): 25 µg/mL; MIC (Candida albicans [21]): 12.5 µg/mL; zone of inhibition at 100 µg/mL (Aspergillus niger [22]): 16 mm
COc1cc(/C=C/C(=O)c2ccc(O)cc2)ccc1OCc1nnc(COc2ccccc2)o1,17,18,14,16,20,22,25,27,6,12.5,6,12.5,12.5,25,12.5,25,24,17,19,12.5,MIC (Aspergillus niger [20]): 6 µg/mL; MFC (Candida albicans [21]): 25 µg/mL; MIC (Candida albicans [21]): 12.5 µg/mL; zone of inhibition at 100 µg/mL (Aspergillus niger [22]): 22 mm
COc1cc(/C=C/C(=O)c2ccc(O)cc2)ccc1OCc1nnc(-c2ccccc2)o1,17,18,13,15,21,23,25,27,25,12.5,12.5,25,50,25,50,50,24,16,18,50,MIC (Aspergillus niger [20]): 25 µg/mL; MFC (Candida albicans [21]): 25 µg/mL; MIC (Candida albicans [21]): 12.5 µg/mL; zone of inhibition at 100 µg/mL (Aspergillus niger [22]): 22 mm
COc1cc(/C=C/C(=O)c2ccc(O)cc2)ccc1OCc1nnc(-c2ccccc2O)o1,19,20,16,18,23,24,27,28,6,6,12.5,6,12.5,12.5,25,12.5,29,21,24,12.5,MIC (Aspergillus niger [20]): 6 µg/mL; MFC (Candida albicans [21]): 12.5 µg/mL; MIC (Candida albicans [21]): 6 µg/mL; zone of inhibition at 100 µg/mL (Aspergillus niger [22]): 27 mm
